Measured values published in ChEMBL document CHEMBL3352185, “Design, synthesis, and antibacterial properties of dual-ligand inhibitors of acetyl-CoA carboxylase” (2014).
≈ marks a conversion by molar mass, not a printed value. Calls of active or inactive are those of the source. The rule behind the calls is not given here.

Assays:
Staphylococcus aureus [1] = assay: microbe, parasite or virus in culture; settings: ATCC 29213
Escherichia coli [2] = assay: Antibacterial activity against Escherichia coli D21 IpxC101/tolC deletion mutant after 18 to 24 hrs by two-fold broth microdilution method; assay type: functional
Outline: (§1)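 CLSI broth microdilution in cation-adjusted Mueller Hinton (MHII) broth. Strains streaked on agar and grown overnight at 35 °C. […] Value is the MIC.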

Escherichia coli [3] = assay: Antibacterial activity against Escherichia coli D21 IpxC101 deletion mutant after 18 to 24 hrs by two-fold broth microdilution method; assay type: functional
Outline: as §1

Escherichia coli [4] = assay: Antibacterial activity against moiramide-resistant Escherichia coli D21 tolC deletion mutant after 18 to 24 hrs by two-fold broth microdilution method; assay type: functional
Outline: as §1

[5] = test system: Staphylococcus epidermidis; assay: Antibacterial activity against wild type Staphylococcus epidermidis ATCC 35984 after 18 to 24 hrs by two-fold broth microdilution method; assay type: functional
Outline: (§2)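 MICs were determined by CLSI broth microdilution in cation-adjusted Mueller Hinton (MHII) broth. Organisms were first streaked on agar and grown overnight at 35 °C. Compounds were dissolved in 100% DMSO and tested as 2-fold serial dilutions. A standardized inoculum was incubated with compound for 18−24 h at 35 °C. The norA strain is an otherwise isogenic S. aureus carrying a gain-of-function NorA mutation.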

Enterococcus faecalis = assay: Antibacterial activity against wild type Enterococcus faecalis ATCC 29212 after 18 to 24 hrs by two-fold broth microdilution method; assay type: functional
Outline: as §2

Escherichia coli [6] = assay: Antibacterial activity against wild type Escherichia coli D21 after 18 to 24 hrs by two-fold broth microdilution method; assay type: functional
Outline: as §1

Pseudomonas aeruginosa [7] = assay: Antibacterial activity against Pseudomonas aeruginosa PAO1 mexAB/mexCD/mexXY/mexHI/opmH deletion mutant after 18 to 24 hrs by two-fold broth microdilution method
Staphylococcus aureus [8] = assay: Antibacterial activity against moiramide-resistant Staphylococcus aureus ATCC 29213 after 18 to 24 hrs by two-fold broth microdilution method; assay type: functional
Outline: as §1

Pseudomonas aeruginosa [9] = assay: Antibacterial activity against wild type Pseudomonas aeruginosa PAO1 after 18 to 24 hrs by two-fold broth microdilution method; assay type: functional
Outline: as §1

Staphylococcus aureus [10] = assay: microbe, parasite or virus in culture; settings: ATCC 29213; remark: listed apart in the source
Escherichia coli [11] = assay: Antibacterial activity against Escherichia coli D21 tolC deletion mutant after 18 to 24 hrs by two-fold broth microdilution method; assay type: functional
Outline: as §1

Escherichia coli [12] = assay: Competitive inhibition of Escherichia coli acetyl-CoA carboxylase using acetyl-CoA as substrate in presence of ATP
Outline: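 ACC holoenzyme activity was measured with a pyruvate kinase/lactate dehydrogenase coupled assay. Mix: 0.5 mM phosphoenolpyruvate, 0.2 mM NADH, 20 mM MgCl2, 15 mM bicarbonate, 100 mM HEPES pH 8.0. ATP was fixed at 5 μM, acetyl-CoA was varied from 50 to 1000 μM, and inhibitor was used at fixed increasing concentrations. Initial velocities were fitted to a competitive equation to give Kis.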

Escherichia coli [13] = assay: Antibacterial activity against Escherichia coli JM109 at 1 to 100 uM after 4 hrs by UV-Vis spectrophotometry; assay type: functional, organism-based
Outline: (§3)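 E. coli JM109 was grown overnight in LB at 37 °C, then diluted into fresh LB tubes. Tubes received compound from a DMSO stock at final 1, 10, 50 or 100 μM, with or without polymyxin B nonapeptide at final 0.5, 1, 5 or 10 μg/mL. Tubes were incubated 4 h at 37 °C and growth was read as absorbance at 600 nm.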

Escherichia coli [14] = assay: Non competitive inhibition of Escherichia coli acetyl-CoA carboxylase using acetyl-CoA as substrate in presence of ATP
Escherichia coli [15] = assay: Antibacterial activity against Escherichia coli JM109 at 1 to 100 uM after 4 hrs by UV-Vis spectrophotometry in presence of PBMN; assay type: functional, organism-based
Outline: as §3

Escherichia coli [16] = assay: Antibacterial activity against Escherichia coli D21 tolC deletion mutant assessed as mutant prevention concentration after 18 to 24 hrs by two-fold broth microdilution method; assay type: functional
Outline: (§4)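 Single-step selection on MHII agar: compound added to molten agar cooled to 55 °C, at 2-fold increasing concentrations. Overnight MHII broth culture of E. coli tolC concentrated by centrifugation; 4 × 10^9 CFU plated per plate, CFU counted by serial dilution. Plates monitored for resistant colonies. MPC is the lowest consecutive concentration fully suppressing resistant mutants. Ratio is MPC to broth microdilution MIC.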

Escherichia coli [17] = assay: Ratio of MPC for Escherichia coli D21 tolC deletion mutant to MIC for Escherichia coli D21 tolC deletion mutant; assay type: functional
Outline: as §4

Escherichia coli [18] = assay: Competitive inhibition of Escherichia coli biotin carboxylase
Escherichia coli [19] = assay: Inhibition of Escherichia coli acetyl-CoA carboxylase
Outline: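 Purified ACC complex was assayed by PK/LDH-coupled NADH oxidation in 100 mM HEPES pH 8.0, with 20 mM MgCl2 and 15 mM bicarbonate. One series varied ATP (0.8–56 μM) at 0.2 mM acetyl-CoA; the other varied acetyl-CoA (50–1000 μM) at 5 μM ATP. Each series was run at fixed increasing inhibitor levels. Kis and Kii came from fits to competitive or noncompetitive rate equations.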

Staphylococcus aureus [20] = assay: Selectivity ratio of MIC for moiramide-resistant Staphylococcus aureus ATCC 29213 to MIC for Staphylococcus aureus ATCC 29213; assay type: functional
Escherichia coli [21] = assay: Selectivity ratio of MIC for moiramide-resistant Escherichia coli D21 tolC deletion mutant to MIC for Escherichia coli D21 tolC deletion mutant; assay type: functional

Compound | MIC (Staphylococcus aureus [1]) | MIC (Escherichia coli [2]) | MIC (Escherichia coli [3]) | MIC (Escherichia coli [4]) | MIC [5] | MIC (Enterococcus faecalis) | MIC (Escherichia coli [6]) | MIC (Pseudomonas aeruginosa [7]) | MIC (Staphylococcus aureus [8]) | MIC (Pseudomonas aeruginosa [9]) | MIC (Staphylococcus aureus [10]) | MIC (Escherichia coli [11]; Escherichia coli, D21) | Kis (Escherichia coli [12]) | Kii (Escherichia coli [14]) | Kis (Escherichia coli [14]) | Activity (Escherichia coli [16]) | Ratio (Escherichia coli [17]) | also measured
NC[C@H]1O[C@H](O[C@H]2[C@H](O)[C@@H](O[C@H]3O[C@H](CO)[C@@H](O)[C@H](N)[C@H]3O)[C@H](N)C[C@@H]2N)[C@H](O)[C@@H](O)[C@@H]1O [KANAMYCIN] | 4 µg/mL (≈ 8.26 µM) | 0.5 µg/mL (≈ 1.03 µM) | 1 µg/mL (≈ 2.06 µM) | 0.5 µg/mL (≈ 1.03 µM) | > 128 µg/mL | 31 µg/mL (≈ 64 µM) | 2 µg/mL (≈ 4.13 µM) | 64 µg/mL (≈ 132 µM) | 2 µg/mL (≈ 4.13 µM) | 128 µg/mL (≈ 264 µM) | 4 µg/mL (≈ 8.26 µM) | 2 µg/mL (≈ 4.13 µM) | – | – | – | – | – | –
CC(C)[C@H](NC(=O)C[C@H](NC(=O)CCCCCCCCCCCCCCCOc1ccc(CN(Cc2ccccc2)C(=O)c2cnc(N)o2)cc1)c1ccccc1)C(=O)[C@@H]1C(=O)NC(=O)[C@H]1C | > 64 µg/mL | – | – | – | > 64 µg/mL | > 64 µg/mL | > 64 µg/mL | – | – | > 64 µg/mL | > 64 µg/mL | – | 5.2 nM | 33.7 nM | 28.7 nM | – | – | Activity (Escherichia coli [13]): inactive; Activity (Escherichia coli [15]): Active
CO[C@H]1/C=C/O[C@@]2(C)Oc3c(C)c(O)c4c(O)c(c(/C=N/N5CCN(C)CC5)c(O)c4c3C2=O)NC(=O)/C(C)=C\C=C\[C@H](C)[C@H](O)[C@@H](C)[C@@H](O)[C@@H](C)[C@H](OC(C)=O)[C@@H]1C [RIFAMPIN] | ≤ 0.03 µg/mL | 0.5 µg/mL (≈ 0.608 µM) | 0.06 µg/mL (≈ 0.0729 µM) | – | ≤ 0.03 µg/mL | 0.5 µg/mL (≈ 0.608 µM) | 31 µg/mL (≈ 37.7 µM) | 31 µg/mL (≈ 37.7 µM) | – | 31 µg/mL (≈ 37.7 µM) | ≤ 0.03 µg/mL | 8 µg/mL (≈ 9.72 µM) | – | – | – | >64 mg/L | >8 | Activity (Escherichia coli [11]): >64 mg/L
Nc1ncc(C(=O)N(Cc2ccccc2)Cc2ccccc2)o1 | > 64 µg/mL | 16 µg/mL (≈ 52.1 µM) | – | 8 µg/mL (≈ 26 µM) | > 64 µg/mL | > 64 µg/mL | > 64 µg/mL | – | – | > 64 µg/mL | > 64 µg/mL | 16 µg/mL (≈ 52.1 µM) | – | 900 nM | 400 nM | >128 mg/L | >8 | Kis (Escherichia coli [18]): 0.8 µM
GENTAMICIN | – | < 0.03 µg/mL | 0.12 µg/mL | – | 8 µg/mL | 8 µg/mL | 0.1 µg/mL | – | – | 2 µg/mL | – | – | – | – | – | – | – | MIC (Escherichia coli [11]): 0.24 µg/mL
CC(C)[C@H](NC(=O)C[C@H](NC(=O)CCCCCCCOc1ccc(CN(Cc2ccccc2)C(=O)c2cnc(N)o2)cc1)c1ccccc1)C(=O)[C@@H]1C(=O)NC(=O)[C@H]1C | 4 µg/mL (≈ 4.96 µM) | 4 µg/mL (≈ 4.96 µM) | – | 16 µg/mL (≈ 19.8 µM) | 1 µg/mL (≈ 1.24 µM) | 4 µg/mL (≈ 4.96 µM) | > 64 µg/mL | – | > 64 µg/mL | > 64 µg/mL | 4 µg/mL (≈ 4.96 µM) | 8 µg/mL (≈ 9.91 µM) | 5.5 nM | 9.6 nM | 16.9 nM | 64 mg/L | 8 | –
C/C=C/C=C/C(=O)N[C@@H](CC(=O)N[C@H](C(=O)[C@@H]1C(=O)NC(=O)[C@H]1C)C(C)C)c1ccccc1 | 1 µg/mL (≈ 2.2 µM) | 0.5 µg/mL (≈ 1.1 µM) | 4 µg/mL (≈ 8.82 µM) | 4 µg/mL (≈ 8.82 µM) | 0.24 µg/mL (≈ 0.529 µM) | 8 µg/mL (≈ 17.6 µM) | > 64 µg/mL | 8 µg/mL (≈ 17.6 µM) | 8 µg/mL (≈ 17.6 µM) | > 64 µg/mL | 4 µg/mL (≈ 8.82 µM) | 0.5 µg/mL (≈ 1.1 µM) | 7.9 nM | – | – | 16 mg/L | 32 | INH (Escherichia coli [19]): 5 nM; Ratio (Staphylococcus aureus [20]): 8; Ratio (Escherichia coli [21]): 8
O=C(N[C@H](CO)[C@H](O)c1ccc([N+](=O)[O-])cc1)C(Cl)Cl [CHLORAMPHENICOL] | 8 µg/mL (≈ 24.8 µM) | 1 µg/mL (≈ 3.09 µM) | 4 µg/mL (≈ 12.4 µM) | – | 8 µg/mL (≈ 24.8 µM) | 8 µg/mL (≈ 24.8 µM) | 8 µg/mL (≈ 24.8 µM) | 2 µg/mL (≈ 6.19 µM) | – | > 64 µg/mL | 8 µg/mL (≈ 24.8 µM) | 1 µg/mL (≈ 3.09 µM) | – | – | – | – | – | –
